Assay results published in PMC10125337 (ACS Bio & Med Chem Au, 2023).
Where a SMILES comes first, the peptide text is derived from it. Where no end group is shown, it is not given here. [ ]: non-standard residue; d: D form.

B1: NT-02 (peptide)
peptide: [dK][dL][dL][dF][dF][dA]-NH2
modifications: N-terminus assumed
SMILES: CC(C)C[C@@H](NC(=O)[C@H](N)CCCCN)C(=O)N[C@H](CC(C)C)C(=O)N[C@H](Cc1ccccc1)C(=O)N[C@H](Cc1ccccc1)C(=O)N[C@H](C)C(N)=O
B2: NT-03 (peptide)
peptide: [dK][dL][dL][dF][dF]-NH2
modifications: N-terminus assumed
SMILES: CC(C)C[C@@H](NC(=O)[C@H](N)CCCCN)C(=O)N[C@H](CC(C)C)C(=O)N[C@H](Cc1ccccc1)C(=O)N[C@H](Cc1ccccc1)C(N)=O
B3: NT-13 (peptide)
peptide: [dL][dP][dF][dF][dA][dE]-NH2
modifications: N-terminus assumed
SMILES: CC(C)C[C@@H](N)C(=O)N1CCC[C@@H]1C(=O)N[C@H](Cc1ccccc1)C(=O)N[C@H](Cc1ccccc1)C(=O)N[C@H](C)C(=O)N[C@H](CCC(=O)O)C(N)=O

Key:
Aβ42 peptide [1] = target: T1, Aβ42 peptide (Homo sapiens, UniProt P05067); assay: ThT fluorescence assay of Aβ42 aggregation inhibition; format: biochemical; conditions: 72 h, 37 °C; for inhibition of Aβ42 aggregation (ThT assay): peptide 5 µM + Aβ42 5 µM; for inhibition of Aβ42 peptide aggregation (ThT assay): peptide 160 µM + Aβ42 5 µM
Aβ42 peptide [2] = target: T1, Aβ42 peptide; assay: FTIR spectroscopy of β-sheet content; conditions: Aβ42 20 µM + peptide 20 µM, PBS pH 7.4, 37 °C, 7 days; β-sheet 1610–1640, α-helix 1640–1660 cm^–1
[3] = tested on: Aβ42-induced apoptosis in PC-12-derived neurons; assay: Apoptosis assay; format: cell-based, rat; conditions: Aβ42 10 µM + NT peptide 10 µM, 24 h, n = 3
Serum stability = format: in vitro ADME; conditions: human, 50% human serum
In short: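 Test peptide at 150 μM final in 50% human serum, 37 °C. Aliquots were taken at 0, 6, 12, 24, 48 and 72 h and mixed 1:1 with acetonitrile to precipitate serum proteins. Samples were held 30 min at 4 °C, then centrifuged at 10,000 rpm for 30 min at 4 °C. The supernatant was analysed by RP-HPLC for percentage of intact peptide. Compound-free serum served as blank.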

Aβ42 peptide [4] = target: T1, Aβ42 peptide; assay: HR-TEM of fibril formation; conditions: for Aβ42 fibril structure after coincubation (HR-TEM): Aβ42 coincubated with peptide at 37 °C for 7 days; for fibril formation of the peptide incubated alone (HR-TEM): 7 days, 37 °C
MTT cell viability = format: cell-based; conditions: rat, NGF-differentiated PC-12-derived neurons
In short: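 PC-12 cells seeded at 1×10^4/well and grown 24 h at 37 °C, 5% CO2. At 50–60% confluence they were differentiated with 100 ng/mL NGF in DMEM with reduced horse serum. Test peptide (5–160 μM) was added for 24 h. MTT (5 mg/mL in PBS) was added for 4 h at 37 °C, and formazan was dissolved in DMSO/methanol 1:1. A570 was read; viability = (treated − blank)/(control − blank) × 100.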

[5] = target: amyloid beta (1–42) peptide (human); assay: ITC
amyloid beta (1–42) peptide (human), sequence (P05067 672-713): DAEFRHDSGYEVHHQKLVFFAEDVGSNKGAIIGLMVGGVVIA

T1 sequence (P05067 672-713): as above

Molecule	inhibition of Aβ42 aggregation (ThT assay) (Aβ42 peptide [1]) [%]	inhibition of Aβ42 peptide aggregation (ThT assay) (Aβ42 peptide [1])	apoptotic cells (PI fluorescence intensity) [3] [fold]	remaining at 72 h, 150 μM (Serum stability) [%]	Aβ42 fibril structure after coincubation (HR-TEM) (Aβ42 peptide [4])	fibril formation of the peptide incubated alone (HR-TEM) (Aβ42 peptide [4])	viability at 24 h, 160 µM (MTT cell viability) [%]	Ka [5] [M⁻¹]	also measured
CC(C)C[C@@H](NC(=O)[C@H](N)CCCCN)C(=O)N[C@H](CC(C)C)C(=O)N[C@H](Cc1ccccc1)C(=O)N[C@H](Cc1ccccc1)C(=O)N[C@H](C)C(N)=O [NT-02] (H-[dK][dL][dL][dF][dF][dA]-NH2)	57.61	about 78.96%	2.84	95.5	Absence of the fibril structure	no fibril formation was observed			FTIR C=O amide peak of Aβ42 treated with peptide (Aβ42 peptide [2]): 1642.76 cm^–1
CC(C)C[C@@H](NC(=O)[C@H](N)CCCCN)C(=O)N[C@H](CC(C)C)C(=O)N[C@H](Cc1ccccc1)C(=O)N[C@H](Cc1ccccc1)C(N)=O [NT-03] (H-[dK][dL][dL][dF][dF]-NH2)	54.26	~80.63%	6.21	91.6	Absence of the fibril structure	no fibril formation was observed			
CC(C)C[C@@H](N)C(=O)N[C@H](CC(C)C)C(=O)N[C@H](Cc1ccccc1)C(=O)N[C@H](Cc1ccccc1)C(=O)N[C@H](C)C(N)=O [NT-06] (H-[dL][dL][dF][dF][dA]-NH2)							71.7		
CC(C)C[C@@H](N)C(=O)N[C@H](CC(C)C)C(=O)N[C@H](Cc1ccccc1)C(=O)N[C@H](Cc1ccccc1)C(N)=O [NT-07] (H-[dL][dL][dF][dF]-NH2)							42.5		
CC(C)C[C@@H](N)C(=O)N[C@H](Cc1ccccc1)C(=O)N[C@H](Cc1ccccc1)C(=O)N[C@H](C)C(=O)N[C@H](CCC(=O)O)C(N)=O [NT-08] (H-[dL][dF][dF][dA][dE]-NH2)							50.1		
CC(C)C[C@@H](N)C(=O)N1CCC[C@@H]1C(=O)N[C@H](Cc1ccccc1)C(=O)N[C@H](Cc1ccccc1)C(=O)N[C@H](C)C(=O)N[C@H](CCC(=O)O)C(N)=O [NT-13] (H-[dL][dP][dF][dF][dA][dE]-NH2)	48.41	~79.88%	4.13	90.4	Absence of the fibril structure	no fibril formation was observed			FTIR C=O amide peak of Aβ42 treated with peptide (Aβ42 peptide [2]): 1645.94 cm^–1
CC(C)C[C@@H](NC(=O)[C@H](N)CCCCN)C(=O)N[C@@H](C(=O)N[C@H](Cc1ccccc1)C(=O)N[C@H](Cc1ccccc1)C(N)=O)C(C)C [NT-15, reference compound]	41.87								
B1								2.25e+06	
B2								3.47e+06	
B3								142000	
